According to ChEMBL document CHEMBL2396641, “Synthesis, antioxidant, and antimicrobial evaluation of some 2-arylbenzimidazole derivatives” (Bioorg Med Chem Lett, 2013):
pEC50, pIC50: −log10 of the molar value. ≈ marks a conversion by molar mass, not a printed value. Calls of active or inactive are those of the source. No cut-off for these calls is given here.

Legend:
[1] = tested on: NIH3T3; assay: Cytotoxicity against mouse NIH/3T3 cells after 48 hrs by SRB assay; assay type: cell-based; details: NIH3T3, 48 h
[2] = tested on: Escherichia coli; assay: Antibacterial activity against Escherichia coli after 24 hrs by agar dilution method; assay type: functional
[3] = tested on: Bacillus cereus; assay: Antibacterial activity against Bacillus cereus after 24 hrs by agar dilution method; assay type: functional
[4] = tested on: Pseudomonas aeruginosa; assay: Antibacterial activity against Pseudomonas aeruginosa after 24 hrs by agar dilution method; assay type: functional
[5] = tested on: Staphylococcus epidermidis; assay: Antibacterial activity against Staphylococcus albus after 24 hrs by agar dilution method; assay type: functional
[6] = tested on: Staphylococcus aureus; assay: Antibacterial activity against Staphylococcus aureus after 24 hrs by agar dilution method; assay type: functional
[7] = Antioxidant activity assessed as ferric ion reducing ability after 20 mins by spectrophotometric analysis; assay type: functional
[8] = Antioxidant activity assessed as ferric ion reducing ability at 1 to 50 uM after 20 mins by spectrophotometric analysis; assay type: functional
[9] = tested on: Radical scavenging activity; assay: Antioxidant activity assessed as DPPH radical scavenging activity after 30 mins by spectrophotometric analysis; assay type: functional
Procedure, shortened: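 DPPH radical bleaching followed as loss of absorbance at 517 nm; IC50 derived; mean ± SD, n = 3.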

[10] = Antioxidant activity assessed as superoxide radical anion scavenging activity by spectrophotometric analysis; assay type: functional
[11] = Antioxidant activity assessed as hydroxyl radical scavenging activity after 1 hr by spectrophotometric analysis; assay type: functional

| SMILES | MIC [2] [µM] | MIC [3] [µM] | MIC [4] [µM] | MIC [5] [µM] | MIC [6] [µM] | pEC50 [9] | pEC50 [10] | pEC50 [11] | pIC50 [1] | MBC [2] [µM] | MBC [3] [µM] | MBC [4] [µM] | MBC [5] [µM] | MBC [6] [µM] | Activity [7] | Activity [8] |
| --- | --- | --- | --- | --- | --- | --- | --- | --- | --- | --- | --- | --- | --- | --- | --- | --- |
| O=C(O)c1cn(C2CC2)c2cc(N3CCNCC3)c(F)cc2c1=O [CIPROFLOXACIN] | 0.39 (≈ 0.129 µg/mL) | 0.39 (≈ 0.129 µg/mL) | 0.78 (≈ 0.258 µg/mL) | 0.39 (≈ 0.129 µg/mL) | 0.39 (≈ 0.129 µg/mL) | – | – | – | < 3.70 | 0.39 (≈ 0.129 µg/mL) | 0.39 (≈ 0.129 µg/mL) | 0.78 (≈ 0.258 µg/mL) | 0.39 (≈ 0.129 µg/mL) | 0.39 (≈ 0.129 µg/mL) | – | – |
| COc1ccc2[nH]c(-c3ccc(OC)c(OC)c3)nc2c1 | > 200 | 25 (≈ 7.11 µg/mL) | > 200 | 100 (≈ 28.4 µg/mL) | 50 (≈ 14.2 µg/mL) | < 3.70 | < 3.70 | < 3.70 | < 3.70 | – | 100 (≈ 28.4 µg/mL) | – | > 200 | 200 (≈ 56.9 µg/mL) | – | – |
| COc1ccc(OC)c(-c2nc3cc(OC)ccc3[nH]2)c1 | > 200 | 100 (≈ 28.4 µg/mL) | > 200 | > 200 | 6.25 (≈ 1.78 µg/mL) | < 3.70 | < 3.70 | < 3.70 | < 3.70 | – | 200 (≈ 56.9 µg/mL) | – | – | 50 (≈ 14.2 µg/mL) | – | – |
| c1ccc(-c2nc3ccccc3[nH]2)cc1 | 6.25 (≈ 1.21 µg/mL) | > 200 | > 200 | > 200 | 100 (≈ 19.4 µg/mL) | < 3.70 | < 3.70 | < 3.70 | < 3.70 | 100 (≈ 19.4 µg/mL) | – | – | – | > 200 | – | – |
| Oc1ccccc1-c1nc2ccccc2[nH]1 | 25 (≈ 5.26 µg/mL) | > 200 | > 200 | > 200 | > 200 | < 3.70 | 3.91 | < 3.70 | < 3.70 | 100 (≈ 21 µg/mL) | – | – | – | – | – | – |
| COc1ccc2[nH]c(-c3ccc(O)c(OC)c3)nc2c1 | > 200 | 50 (≈ 13.5 µg/mL) | > 200 | > 200 | 100 (≈ 27 µg/mL) | 4.24 | < 3.70 | < 3.70 | < 3.70 | – | 200 (≈ 54.1 µg/mL) | – | – | 200 (≈ 54.1 µg/mL) | – | – |
| Oc1ccc(-c2nc3ccccc3[nH]2)cc1 | 25 (≈ 5.26 µg/mL) | > 200 | > 200 | > 200 | 12.5 (≈ 2.63 µg/mL) | < 3.70 | < 3.70 | < 3.70 | < 3.70 | 100 (≈ 21 µg/mL) | – | – | – | 50 (≈ 10.5 µg/mL) | – | – |
| COc1ccc(-c2nc3cc(O)ccc3[nH]2)c(OC)c1 | 12.5 (≈ 3.38 µg/mL) | 50 (≈ 13.5 µg/mL) | > 200 | > 200 | 0.39 (≈ 0.105 µg/mL) | 4.49 | < 3.70 | < 3.70 | < 3.70 | 25 (≈ 6.76 µg/mL) | 50 (≈ 13.5 µg/mL) | – | – | 0.39 (≈ 0.105 µg/mL) | Dose-dependent effect | Active |

More lines, main results first:

| MIC [2] [µM] | MIC [3] [µM] | MIC [4] [µM] | MIC [5] [µM] | MIC [6] [µM] | pEC50 [9] | pEC50 [10] | pEC50 [11] | SMILES | pIC50 [1] | MBC [2] [µM] | MBC [3] [µM] | MBC [4] [µM] | MBC [5] [µM] | MBC [6] [µM] | Activity [7] | Activity [8] |
| --- | --- | --- | --- | --- | --- | --- | --- | --- | --- | --- | --- | --- | --- | --- | --- | --- |
| > 200 | 50 (≈ 11.3 µg/mL) | > 200 | > 200 | 1.56 (≈ 0.353 µg/mL) | 4.47 | < 3.70 | 3.80 | Oc1ccc(-c2nc3cc(O)ccc3[nH]2)cc1 | < 3.70 | – | 50 (≈ 11.3 µg/mL) | – | – | 1.56 (≈ 0.353 µg/mL) | Dose-dependent effect | Active |
| – | – | – | – | – | 4.44 | < 3.70 | 4.19 | CC(C)(C)c1cc(O)ccc1O [E319] | – | – | – | – | – | – | Dose-dependent effect | – |
| > 200 | 100 (≈ 25.6 µg/mL) | > 200 | > 200 | > 200 | 4.64 | < 3.70 | < 3.70 | COc1ccc(O)cc1-c1nc2cc(O)ccc2[nH]1 | < 3.70 | – | > 200 | – | – | – | Dose-dependent effect | Active |
| 6.25 (≈ 1.41 µg/mL) | 25 (≈ 5.66 µg/mL) | > 200 | 100 (≈ 22.6 µg/mL) | 1.56 (≈ 0.353 µg/mL) | 4.52 | 3.77 | 3.91 | Oc1ccc2[nH]c(-c3ccccc3O)nc2c1 | < 3.70 | 25 (≈ 5.66 µg/mL) | 25 (≈ 5.66 µg/mL) | – | > 200 | 1.56 (≈ 0.353 µg/mL) | Dose-dependent effect | Active |
| > 200 | 25 (≈ 6.06 µg/mL) | > 200 | > 200 | 0.78 (≈ 0.189 µg/mL) | 4.59 | < 3.70 | < 3.70 | Oc1cc(O)cc(-c2nc3cc(O)ccc3[nH]2)c1 | < 3.70 | – | 25 (≈ 6.06 µg/mL) | – | – | 0.78 (≈ 0.189 µg/mL) | Dose-dependent effect | Active |
